Test results reported in ChEMBL document CHEMBL1142960, “Synthesis and structure-activity relationships for 2,4-dinitrobenzamide-5-mustards as prodrugs for the Escherichia coli nfsB nitroreductase in gene therapy” (J Med Chem, 2007).
Converted amounts (≈) assume the structure as drawn.

Test system: not listed separately
Assay: Partition coefficient at pH 7.4 by shake-flask method
Assay type: physicochemical
Conditions: octanol/water
Outline: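 Octanol-water partition coefficient by shake-flask at pH 7.4, reported with SEM.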
With `NC(=O)c1cc(N(CCCl)CCBr)c([N+](=O)[O-])cc1[N+](=O)[O-]` the logD was 1.61. In the case of `O=C(NCCCO)c1cc(N(CCCl)CCCl)c([N+](=O)[O-])cc1[N+](=O)[O-]`, the logD is reported as 1.49.

Test system: V79
Assay: Antiproliferative activity against chinese hamster wild-type V79 NTR-ve cells after 18 hrs
Assay type: functional, cell-based
Conditions: Cricetulus griseus, V79, 18 h
`NC(=O)c1cc(N(CCCl)CCBr)c([N+](=O)[O-])cc1[N+](=O)[O-]` showed an IC50 of 139 µM. For `O=C(NCCCO)c1cc(N(CCCl)CCCl)c([N+](=O)[O-])cc1[N+](=O)[O-]`, the IC50 was 555 µM.

Test system: V79
Assay: Antiproliferative activity against chinese hamster V79 NTRpuro cells after 18 hrs
Assay type: functional, cell-based
Conditions: Cricetulus griseus, V79, 18 h
Compound `NC(=O)c1cc(N(CCCl)CCBr)c([N+](=O)[O-])cc1[N+](=O)[O-]` has an IC50 of 0.59 µM. Work on `O=C(NCCCO)c1cc(N(CCCl)CCCl)c([N+](=O)[O-])cc1[N+](=O)[O-]` yielded an IC50 of 7.7 µM.

Test system: V79
Assay: Selectivity ratio of IC50 for V79 NTR-ve cells to IC50 for V79 NTRpuro cells
Assay type: functional, Cricetulus griseus
Conditions: not given
In the case of `NC(=O)c1cc(N(CCCl)CCBr)c([N+](=O)[O-])cc1[N+](=O)[O-]`, the “Ratio IC50” value is reported as 237. For `O=C(NCCCO)c1cc(N(CCCl)CCCl)c([N+](=O)[O-])cc1[N+](=O)[O-]`, the “Ratio IC50” value was 77.

Test system: EMT6
Assay: Antiproliferative activity against mouse wild type EMT6 NTR-ve cells after 18 hrs
Assay type: functional, cell-based
Conditions: EMT6, 18 h
Work on `NC(=O)c1cc(N(CCCl)CCBr)c([N+](=O)[O-])cc1[N+](=O)[O-]` yielded an IC50 of 150 µM. With `O=C(NCCCO)c1cc(N(CCCl)CCCl)c([N+](=O)[O-])cc1[N+](=O)[O-]` the IC50 was 422 µM.

Test system: EMT6
Assay: Antiproliferative activity against mouse EMT6 NTRpuro cells after 18 hrs
Assay type: functional, cell-based
Conditions: EMT6, 18 h
For `NC(=O)c1cc(N(CCCl)CCBr)c([N+](=O)[O-])cc1[N+](=O)[O-]`, the IC50 was 0.1 µM. In the case of `O=C(NCCCO)c1cc(N(CCCl)CCCl)c([N+](=O)[O-])cc1[N+](=O)[O-]`, the IC50 is reported as 1.02 µM.

Test system: EMT6
Assay: Selectivity ratio of IC50 for EMT6 NTR-ve cells to IC50 forEMT6 NTRpuro cells
Assay type: functional, Mus musculus
Conditions: not given
For `NC(=O)c1cc(N(CCCl)CCBr)c([N+](=O)[O-])cc1[N+](=O)[O-]`, the “Ratio IC50” value was 2190. With `O=C(NCCCO)c1cc(N(CCCl)CCCl)c([N+](=O)[O-])cc1[N+](=O)[O-]` the “Ratio IC50” value was 477.

Test system: WiDr
Assay: Antiproliferative activity against human wild type WiDr NTR-ve cells after 18 hrs
Assay type: functional, cell-based
Conditions: not given
Work on `NC(=O)c1cc(N(CCCl)CCBr)c([N+](=O)[O-])cc1[N+](=O)[O-]` yielded an IC50 of 150 µM. `O=C(NCCCO)c1cc(N(CCCl)CCCl)c([N+](=O)[O-])cc1[N+](=O)[O-]` showed an IC50 of 518 µM.

Test system: WiDr
Assay: Antiproliferative activity against human WiDr NTRneo cells after 18 hrs
Assay type: functional, cell-based
Conditions: not given
Work on `NC(=O)c1cc(N(CCCl)CCBr)c([N+](=O)[O-])cc1[N+](=O)[O-]` yielded an IC50 of 0.69 µM. For `O=C(NCCCO)c1cc(N(CCCl)CCCl)c([N+](=O)[O-])cc1[N+](=O)[O-]`, the IC50 was 10 µM.

Test system: WiDr
Assay: Selectivity ratio of IC50 for WiDr NTR-ve cells to IC50 for WiDr NTRneo cells
Assay type: functional, Homo sapiens
Conditions: not given
In the case of `NC(=O)c1cc(N(CCCl)CCBr)c([N+](=O)[O-])cc1[N+](=O)[O-]`, the “Ratio IC50” value is reported as 236. With `O=C(NCCCO)c1cc(N(CCCl)CCCl)c([N+](=O)[O-])cc1[N+](=O)[O-]` the “Ratio IC50” value was 51.

Test system: not listed separately
Assay: Antiproliferative activity against human wild type Skov3 NTR-ve cells after 18 hrs
Assay type: functional, cell-based
Conditions: not given
Work on `NC(=O)c1cc(N(CCCl)CCBr)c([N+](=O)[O-])cc1[N+](=O)[O-]` yielded an IC50 of 226 µM. `O=C(NCCCO)c1cc(N(CCCl)CCCl)c([N+](=O)[O-])cc1[N+](=O)[O-]` showed an IC50 of 948 µM.

Test system: V79
Assay: Clonogenic survival of V79 NTRoua cells after 5 hrs by MCL assay
Assay type: functional, Cricetulus griseus
Conditions: not given
Work on `NC(=O)c1cc(N(CCCl)CCBr)c([N+](=O)[O-])cc1[N+](=O)[O-]` yielded an Activity greater than 300 µM. In the case of `O=C(NCCCO)c1cc(N(CCCl)CCCl)c([N+](=O)[O-])cc1[N+](=O)[O-]`, the Activity is reported as 3300 µM.

Test system: not listed separately
Assay: Antiproliferative activity against human Skov3 NTRneo cells after 18 hrs
Assay type: functional, cell-based
Conditions: SK-OV-3, 18 h
Compound `NC(=O)c1cc(N(CCCl)CCBr)c([N+](=O)[O-])cc1[N+](=O)[O-]` has an IC50 of 0.84 µM. In the case of `O=C(NCCCO)c1cc(N(CCCl)CCCl)c([N+](=O)[O-])cc1[N+](=O)[O-]`, the IC50 is reported as 6.5 µM.

Test system: not listed separately
Assay: Selectivity ratio of IC50 for Skov3 NTR-ve cells to IC50 for Skov3 NTRneo cells
Assay type: functional, Homo sapiens
Conditions: not given
For `NC(=O)c1cc(N(CCCl)CCBr)c([N+](=O)[O-])cc1[N+](=O)[O-]`, the “Ratio IC50” value was 280. With `O=C(NCCCO)c1cc(N(CCCl)CCCl)c([N+](=O)[O-])cc1[N+](=O)[O-]` the “Ratio IC50” value was 146.

Test system: V79
Assay: Clonogenic survival of 3% V79 NTRpuro cells in co-cultures with 97% V79 NTRoua after 5 hrs by MCL assay
Assay type: functional, Cricetulus griseus
Conditions: not given
Outline: (§1)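 Multicellular layer cocultures of 3% V79-NTRpuro activators and 97% V79oua NTR-ve targets (ouabain-resistant), exposed to prodrug for 5 h. MCLs were then trypsin-dissociated and plated in ouabain or puromycin selective media for clonogenic survival. C10 (10% survival) interpolated for activators and targets; AC/TC ratio derived. Mean with SEM or range over independent experiments.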
`NC(=O)c1cc(N(CCCl)CCBr)c([N+](=O)[O-])cc1[N+](=O)[O-]` gave an Activity of 3.4 µM. `O=C(NCCCO)c1cc(N(CCCl)CCCl)c([N+](=O)[O-])cc1[N+](=O)[O-]` showed an Activity of 95 µM.

Test system: V79
Assay: Clonogenic survival of 97% V79 NTRoua cells in co-cultures with 3% V79 NTRpuro cells after 5 hrs by MCL assay
Assay type: functional, Cricetulus griseus
Conditions: not given
Outline: as §1
With `NC(=O)c1cc(N(CCCl)CCBr)c([N+](=O)[O-])cc1[N+](=O)[O-]` the Activity was 8.2 µM. `O=C(NCCCO)c1cc(N(CCCl)CCCl)c([N+](=O)[O-])cc1[N+](=O)[O-]` gave an Activity of 150 µM.

Test system: not listed separately
Assay: Toxicity in ip dosed CD1 nude mouse in DMSO/PEG
Assay type: organism-based
Conditions: in vivo
Outline: (§2)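 Maximum tolerated dose (MTD) determined in CD-1 nude mice after a single i.p. injection of prodrug, given in the vehicle named in each line.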
`O=C(NCCCO)c1cc(N(CCCl)CCCl)c([N+](=O)[O-])cc1[N+](=O)[O-]` showed an MTD of 178 µmol/kg.

Test system: not listed separately
Assay: Toxicity in ip dosed CD1 nude mouse in DMSO
Assay type: organism-based
Conditions: in vivo
Outline: as §2
With `NC(=O)c1cc(N(CCCl)CCBr)c([N+](=O)[O-])cc1[N+](=O)[O-]` the MTD was 237 µmol/kg.

Test system: EMT6
Assay: Antitumor activity against mixed mouse EMT6/EMT6 NTRpuro cells injected in CD1 nude mouse assessed as cell kill at 178 umol/kg, ip in DMSO/PEG after 18 hrs
Assay type: functional
Conditions: not given
`O=C(NCCCO)c1cc(N(CCCl)CCCl)c([N+](=O)[O-])cc1[N+](=O)[O-]` gave an LCK of 0.44.

Test system: EMT6
Assay: Antitumor activity against mixed mouse EMT6/EMT6 NTRpuro cells injected in CD1 nude mouse assessed as cell kill at 237 umol/kg, ip in DMSO after 18 hrs
Assay type: functional
Conditions: not given
Work on `NC(=O)c1cc(N(CCCl)CCBr)c([N+](=O)[O-])cc1[N+](=O)[O-]` yielded an LCK greater than 3.02.

Test system: not listed separately
Assay: Solubility in alpha MEM
Assay type: physicochemical
Conditions: not given
Outline: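 Solubility (mM) in α-MEM with 5% fetal calf serum at ambient temperature, measured by HPLC.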
In the case of `NC(=O)c1cc(N(CCCl)CCBr)c([N+](=O)[O-])cc1[N+](=O)[O-]`, the solubility is reported as 630 µM (≈ 249 µg/mL). Compound `O=C(NCCCO)c1cc(N(CCCl)CCCl)c([N+](=O)[O-])cc1[N+](=O)[O-]` has a solubility of 4100 µM (≈ 1680 µg/mL).

Test system: not listed separately
Assay: Stability in alpha MEM at 37 degC after 24 hrs
Assay type: physicochemical
Conditions: read-out: Stability
Outline: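 Percent parent compound remaining, by HPLC, after holding in α-MEM with 5% fetal calf serum at 37 °C for 24 h.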
Compound `NC(=O)c1cc(N(CCCl)CCBr)c([N+](=O)[O-])cc1[N+](=O)[O-]` has a remaining at 24 h of 62%. Work on `O=C(NCCCO)c1cc(N(CCCl)CCCl)c([N+](=O)[O-])cc1[N+](=O)[O-]` yielded a remaining at 24 h of 108%.
